# Most compounds without a hit are left out; they make up all but 9.3% or so of the library.
# PostGolgi yeast – growth inhibition of a yeast mutant, post-Golgi transport screen. post-Golgi transport phenotypic cell assay. inhibition, % at 10 µM. hit rate 0.9% among 98,000;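 note: yeast cells grown in 1536-well plates; yeast grown about 18 h at 30C before absorbance read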
# PostGolgi ctrl – growth of the yeast control strain, post-Golgi counter-screen; inhibition, % at 10 µM; hit rate 5% among 98,000; efflux-deficient yeast background strain, growth absorbance A615, 16 h
# Ecoli tolC – blocks growth of E. coli BW25113 tolC mutant; growth inhibition, % at 10 µM (by protocol); AID 573; OD615; hit rate 2.2% among 65,000;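 active = growth inhibition at or above a cutoff equal to the mean over every tested compound plus 3 SD, cut at about 60% in these data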;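 note: growth measured after 20 h incubation at 37 °C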
#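 Test system: tolC-deleted E. coli BW25113 | Medium: LB with kanamycin 50 µg/mL | Compound dosing: Single concentration, 10 µM final per compound | Schedule: 37 °C, 20 h exposure | Measured by: OD at 615 nm | Evaluation: Percent growth inhibition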
# D1 allo mod – allosteric modulators of human D1 dopamine receptor | P21728 | HEK293 D1, CRE-luciferase, dopamine EC30 potentiation; actives deviate in either direction | B-score at 10 µM | hit rate 5.9% among 58,000 | AID 641;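 active = luminescence count or its row- and column-corrected plate score outside the 99.7% band of the plate's sample wells, on either side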
# Target sequence (P21728 whole entry, looked up): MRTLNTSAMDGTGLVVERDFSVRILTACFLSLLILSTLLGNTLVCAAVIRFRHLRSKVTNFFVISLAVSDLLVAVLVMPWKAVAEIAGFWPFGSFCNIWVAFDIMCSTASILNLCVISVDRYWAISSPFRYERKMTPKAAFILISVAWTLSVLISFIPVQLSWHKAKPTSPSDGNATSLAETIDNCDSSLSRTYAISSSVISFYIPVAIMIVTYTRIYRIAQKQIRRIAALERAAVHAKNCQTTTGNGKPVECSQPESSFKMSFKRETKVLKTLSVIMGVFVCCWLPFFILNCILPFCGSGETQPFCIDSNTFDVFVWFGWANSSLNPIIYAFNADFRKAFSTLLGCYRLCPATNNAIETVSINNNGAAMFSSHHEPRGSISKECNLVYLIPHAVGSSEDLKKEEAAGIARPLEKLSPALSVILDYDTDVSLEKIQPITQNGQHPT
# hDAT+cocaine – changed human dopamine transporter uptake under cocaine IC80. AID 449768. LLC-PK1 hDAT cells, [14C]-dopamine uptake with cocaine IC80; actives deviate in either direction. Q01959. hit rate 1.3% among 110,000. B-score at 10 µM;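 active = Z score or B-score, a plate-position-corrected score, falls beyond the plate's 99.7% confidence bounds, in either direction; inactive = both scores lie inside the 99.7% bounds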;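 note: scored against the spread of the other compound wells on the same plate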
# Ecoli WT expand – E. coli BW25113 growth inhibition, expanded screen; OD600 absorbance; growth inhibition, % at 100 µM; hit rate 0.15% among 98,000;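 active = growth inhibition above about 50% at one test dose, limit read from the data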;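 note: growth measured after 20 h incubation at 37 °C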
# An asterisk follows results filed as active; nt = no result shown. Cut-off read from the data, not from the text of the source, unless noted: active = inhibition above about 30%; inactive = the rest.
SMILES,PostGolgi yeast,PostGolgi ctrl,Ecoli tolC,D1 allo mod,hDAT+cocaine,Ecoli WT expand
COc1ccc(CCNc2oc(COc3ccccc3F)nc2C#N)cc1,2,16,88*,0.77,-0.51,-6
O=C(Nc1ncc(Cc2ccc(SC(F)F)cc2)s1)c1ccccc1,-8,9,nt,nt,nt,-1
Cc1nn(-c2ccccc2)c2c1C(c1ccncc1)C(C#N)=C(N)O2 (configuration not stated),9,32*,-14,-0.0084,-0.014,-10
COC(=O)c1ccccc1NC(=O)c1cnn2c(C(F)F)cc(C3CC3)nc12,17,43*,13,0.4,-0.46,-5
Cc1ccc(-c2nc3ccccc3s2)cc1S(=O)(=O)N1CCOCC1,-7,34*,nt,nt,-0.84,-2
O=C(Nc1ccccc1C(=O)NCc1ccccc1)c1ccccc1,-4,16,nt,nt,-0.95,-11
CCn1c(CSc2nnc(-c3ccoc3C)n2C)nc2cc(S(=O)(=O)N(C)C)ccc21,-5,38*,-4,0.53,0.052,-1
Fc1ccc(Oc2nc(-c3ccccc3)nnc2C(F)(F)F)cc1,-2,17,nt,nt,-0.86,-4
Cc1occc1-c1nnc(SCC(=O)N2CCCc3ccccc32)n1Cc1ccco1,1,1,-1,-2.6*,0.22,1
COC(=O)CCn1nnc(-c2cccs2)n1,-3,-7,-23,-0.3,0.14,9
Cn1c(=O)c2c(nc(NCc3ccccc3)n2C)n(C)c1=O,14,16,-19,2.3,-0.14,2
CCOC(=O)N1CCC(n2c(SCC(=O)Nc3nccs3)nc3ccsc3c2=O)CC1,1,-2,4,-0.071,1,-7
COC(=O)CN(c1ccc(F)cc1)S(=O)(=O)c1ccc2c(c1)OCCO2,3,5,6,-0.8,-0.016,-6
COc1ccc(C2C(C(=O)OCC3CCCO3)=C(C)NC3=C2C(=O)CC(c2ccco2)C3)cc1O (configuration not stated),-19,20,nt,nt,0.24,-4
Cc1cc(-c2nsc(=O)o2)c(S(C)(=O)=O)s1,-2,5,-17,0.51,nt,8
COc1ccc(C2CC(c3cccc(C)c3)n3ncnc3N2)cc1 (configuration not stated),9,-11,20,-0.035,1.1,-4
CCN(CCNC(=O)C1CCN(S(=O)(=O)c2cccc3nsnc23)CC1)c1ccccc1,11,1,15,-2.9*,0.23,6
CCc1c(O)cc2n(c1=O)-c1ccc(Cl)cc1C2(C)C,nt,nt,nt,nt,-0.23,nt
CCOC(=O)C1=C(C)N=C2SC(CC)C(=O)N2C1c1ccc(OC(C)=O)c(OCC)c1 (configuration not stated),nt,nt,2,1.7,nt,nt
O=C(c1ccccc1Oc1ccccc1)N1CCN(c2ccccc2F)CC1,-2,33*,nt,nt,0.027,-5
CN1CCN(CCC(=O)Nc2ccc3c(c2)OCO3)CC1,nt,nt,nt,nt,-0.85,nt
COc1cc(-c2nnc3sc(Cc4ccc(Cl)cc4)nn23)cc(OC)c1OC,nt,nt,2,1.4,nt,nt
COc1ccc2nc(N3CCC(C)CC3)c(C#N)cc2c1,0,7,97*,0.9,0.03,5
CCCc1n[nH]c2c1C(=O)C(C(=O)OC)C(C)(C)C2 (configuration not stated),29,-8,-15,1.7,0.71,-5
Cc1nnc(NC(=O)c2sc3ccccc3c2Cl)s1,6,54*,11,-6.4*,0.71,0
SMILES,PostGolgi yeast,PostGolgi ctrl,Ecoli tolC,D1 allo mod,hDAT+cocaine,Ecoli WT expand
Cc1ccc2c(CC(=O)OCc3csc(C)n3)coc2c1,-4,6,8,0.019,-7.4*,9
COc1ccc(Cn2nnnc2C(c2cccs2)N2CCOCC2)cc1 (configuration not stated),7,7,-8,-1.2,0.021,-9
CS(=O)(=O)c1ccccc1-c1nc(-c2ccc(C(F)(F)F)cc2)no1,-12,31*,nt,nt,-0.57,3
CC(C)(C)S(=O)(=O)c1cnc2c(-c3ccc(F)cc3)cnn2c1N,-4,-5,nt,nt,0.31,-5
Cc1cc(C(=O)CSc2n[nH]c(-c3ccccc3F)n2)c(C)n1Cc1cccs1,1,33*,nt,nt,1.8,-22
Cc1noc(C)c1CSc1nnc(-c2ccccc2)n1N,4,0,nt,nt,-8.6*,1
Cn1c(N2C(=O)CC(Cc3ccccc3)C2=O)nc2ccccc21 (configuration not stated),nt,nt,nt,nt,-0.37,nt
CCOC(=O)c1[nH]c2ccc(OC)cc2c1NC(=O)CCN1CCc2ccccc2C1,8,32*,7,nt,1.6,2
CCCc1cc(C(=O)Nc2cccnc2Cl)no1,0,30*,nt,nt,-0.21,7
Cc1c(NC(=O)/C(=C\c2ccccc2)NC(=O)c2ccccc2)c(=O)n(-c2ccccc2)n1C,-7,1,nt,nt,-8.8*,2
CCSc1nnc(NC(=O)c2nn(C(C)C)c(=O)c3ccccc23)s1,7,30*,38,4.8,2.3,-4
COc1ccc(S(=O)(=O)N(CC(=O)NCC2CCCO2)c2ccc(F)cc2)cc1OC (configuration not stated),-4,9,nt,nt,-0.21,2
O=C(NCc1ccc(OC(F)(F)F)cc1)C1CC(c2c(Cl)cccc2Cl)=NO1 (configuration not stated),-5,31*,nt,nt,0.68,7
COc1ccccc1C(=O)Nc1nc(-c2ccc3c(c2)OCCO3)cs1,nt,nt,nt,nt,-0.78,nt
O=C1c2ccccc2C(=O)N1CCCCN(C(=O)c1ccco1)c1ccc(Cl)cc1,2,31*,45,2.7,0.93,-10
Cn1c(=O)n(CCN2CCOCC2)c(=O)c2c1nc1n2CCN1c1ccccc1,nt,nt,-28,-2.1,nt,nt
Cc1ccc(OC(F)F)c(NC(=O)Nc2cccc(C(F)(F)F)c2)c1,-2,56*,nt,nt,1.1,2
Cc1cccc(NC(=O)CSc2nnc(CSc3nc(C)cc(C)n3)n2Cc2ccco2)c1,4,7,10,1.8,2.8*,0
c1ccc2c(c1)OCC(c1nnc3sc(-c4cnccn4)nn13)O2 (configuration not stated),4,18,25,0.59,0.3,8
COc1ccc2[nH]c(C)c(C(=O)CN3CCc4cc(OC)c(OC)cc4C3)c2c1,5,10,5,nt,0.15,5
O=C(/C=C/c1ccc(Cl)cc1)c1cccnc1,39*,16,nt,nt,-0.56,20
CC(=O)Nc1cccc(-c2nnc(-c3ccccc3)o2)c1,2,-5,5,0.038,-8.4*,-5
O=C(NCCc1ccccc1)c1cc2sccc2n1Cc1ccccc1,-6,5,nt,nt,-0.062,-15
COc1ccccc1C1CN=NC12CCCc1ccccc1C2=O (configuration not stated),-14,35*,nt,nt,-0.065,3
O=c1c2ccccc2nnn1CSc1nnc2sc3ccccc3n12,0,2,3,-7.8*,nt,-4
Cc1nc(SCC(=O)c2c[nH]c3ccccc23)n[nH]1,-4,32*,-5,-1.1,-0.81,10
O=c1c(-c2nnc(SCc3ccc(Cl)cc3Cl)o2)cccn1Cc1ccccc1,-1,66*,nt,nt,1.1,-21
O=C1CCCCCN1CSc1nc2ccccc2s1,-6,46*,4,1.3,-0.034,2
Clc1cc(Br)ccc1OCCn1ccnc1,9,8,21,-0.33,0.038,39
